This is a sample that favours compounds with a hit; in the whole collection about 2.7% have one here.
PAFAH2 FP inh: PAFAH2 (human) inhibition. 0.99% of 340,000 active. AID 492956. recombinant PAFAH2, FP-rhodamine activity probe, fluorescence polarization. inhibition, % at 3.39 µM. Q99487;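 active = inhibition above the mean over all tested compounds plus 3 SD, cut at about 30% in these data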;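 note: inhibitors block probe labeling of enzyme so polarization drops; 0% = enzyme with DMSO and 100% = wells lacking PAFAH2 protein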
RBBP9 inh: blocks human serine hydrolase RBBP9; O75884; recombinant RBBP9, FP-Rh probe fluorescence polarization; inhibition, % at 7.94 µM; 0.2% of 220,000 active; AID 1515;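 active = inhibition above the campaign mean of all tested compounds plus 3 SD, cut at about 14% in these data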;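 note: plate controls were DMSO wells with RBBP9 for no effect and wells lacking RBBP9 protein for full effect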
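Measured by – fluorescence polarization · Test system – RBBP9 protein · Input – 2.5 µM RBBP9 dispensing solution, before mixing · Measure – percent inhibition from mP, scaled between DMSO and no-protein wells · Benchmarks – DMSO-treated enzyme wells and wells lacking RBBP9 · Times – preincubation 30 min plus labeling 45 min at 25 °C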
PAFAH1B2 inh: PAFAH1B2 (human) inhibition; recombinant PAFAH1B2, FP-rhodamine activity probe, fluorescence polarization; inhibition, % at 3.39 µM; 1.2% of 340,000 active; AID 492953;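 active = inhibition above the mean of all tested compounds plus 3 SD, cut at about 24% in these data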;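 note: 0% = enzyme with DMSO and 100% = wells lacking PAFAH1B2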
Target sequence (P68402 whole entry, looked up): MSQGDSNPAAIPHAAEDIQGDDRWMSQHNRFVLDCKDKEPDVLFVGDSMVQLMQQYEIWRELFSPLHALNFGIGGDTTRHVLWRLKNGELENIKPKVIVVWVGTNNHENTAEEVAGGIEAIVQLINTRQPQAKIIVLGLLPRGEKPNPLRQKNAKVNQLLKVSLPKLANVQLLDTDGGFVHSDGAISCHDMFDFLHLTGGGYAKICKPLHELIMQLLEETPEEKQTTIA
pPAFAH FP inh: inhibitors of human plasma PAF acetylhydrolase (pPAFAH); Q13093; recombinant pPAFAH, FP-rhodamine probe fluorescence polarization; inhibition, % at 3.39 µM; 1.5% of 330,000 active;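 active = inhibition above the mean inhibition across the screen plus 3 SD, cut at about 25% in these data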;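 note: inhibitors block binding of the rhodamine activity-based probe so polarization drops; 0% = enzyme with DMSO and 100% = wells lacking pPAFAH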
PAFAH1B3 inh: inhibitors of human PAFAH1B3; Q15102; recombinant PAFAH1B3, FP-rhodamine probe, fluorescence polarization; inhibition, % at 3.39 µM; 0.28% of 340,000 active; AID 492972;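 active = inhibition above the screen-wide average of all tested compounds plus 3 SD, cut at about 25% in these data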;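 note: 0% = enzyme with DMSO only and 100% = wells lacking PAFAH1B3 protein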
Target sequence (Q15102 whole entry, looked up): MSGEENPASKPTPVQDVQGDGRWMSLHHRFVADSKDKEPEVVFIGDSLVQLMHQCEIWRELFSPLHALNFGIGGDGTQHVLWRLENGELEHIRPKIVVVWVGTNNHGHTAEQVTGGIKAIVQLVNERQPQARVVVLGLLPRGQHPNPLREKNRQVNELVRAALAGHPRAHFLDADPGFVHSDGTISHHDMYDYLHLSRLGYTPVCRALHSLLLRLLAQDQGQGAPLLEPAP
Active calls of the source: *; x = no result given; ! = not active in a repeat.

SMILES	PAFAH2 FP inh	RBBP9 inh	PAFAH1B2 inh	pPAFAH FP inh	PAFAH1B3 inh
O=C(C[C@H]1C/C=C\CC[C@H](Cc2ccc(F)cc2)C(=O)OC[C@H]2CCCN2C1=O)N[C@@H](CO)Cc1ccccc1	23	x	7	27*	-2
COc1ccc(-n2c(N)c(C(=O)NCC3CCCO3)c3nc4ccccc4nc32)c(OC)c1 (stereo unspecified)	4	-3	5	12	5
O=C(CSc1ccccc1)NCCc1ccc(F)cc1	-4	x	27*	-1	-1
CCCN(C(=O)CSc1cc(-c2ccccc2)c2ccc(OC)cc2n1)C1CCS(=O)(=O)C1 (stereo unspecified)	-14	-1	0	25*	6
COc1cccc(CC(O)CC2c3c(cc4c(c3OC)OCO4)CCN2C)c1 (stereo unspecified)	-6	x	2	x	11
O=C(Cc1cccs1)N/N=C/C=C/c1ccco1	6	7	6	25*	1
Cc1ccccc1NC(=O)c1ccc(Cl)c(NC(=O)c2cccnc2)c1	x	-1	x	0	x
COC(=O)c1ccccc1NC(=O)COC(=O)/C=C/c1cccs1	17	x	1	1	-1
CCn1c(COc2ccc(=O)n(-c3ccccc3)n2)nnc1SC	-6	-8	0	6	1
O=Cc1ccc(O)cc1O	9	x	3	3	9
CCOc1ccc(CCNC(=O)COC(=O)c2cc(=O)[nH]c3ccccc23)cc1OCC	4	x	2	3	-1
O=C(O/N=C/c1ccc2c(c1)OCO2)c1ccccc1Cl	x	0	x	37*	x
COc1ccc(N2C(=O)C(C)(C)C2c2c(O)ccc3ccccc23)cc1 (stereo unspecified)	9	x	7	-1	3
COC(=O)c1ccccc1CSc1nsc(/C=C/N(C)C)c1C#N	-1	x	4	28*	6
NC(=O)c1ccc(N=Cc2ccc([N+](=O)[O-])s2)cc1	60*	-7	8	14	13
COc1ccc(CNCC(O)COc2ccc(C(C)(C)c3ccccc3)cc2)cc1 (stereo unspecified)	2	x	12	26*	-3
Fc1cccc(F)c1-n1c(CN2CCCCC2)csc1=S	-1	-4	2	-1	5
COc1ccc(OCC(=O)OCC(=O)Nc2cc(S(=O)(=O)N3CCOCC3)ccc2Cl)cc1	3	x	5	29*	9
COc1ccc(C(=O)NC(=S)Nc2ccc(N3CCOCC3)cc2)cc1Cl	-3	x	2	11	7
COc1ccc(C2=CC3=CC(=O)C(C)(O)C(=O)C3=CO2)cc1 (stereo unspecified)	x	x	x	38*	x
COc1ccc(OC)c(CN2CCN(C(=O)c3cccc(S(=O)(=O)Nc4ccc(C)cc4)c3)CC2)c1	-1	x	0	25*	2
O=C1OC[C@@H]2CCCN2C(=O)[C@@H](CC(=O)N(CCO)Cc2ccccc2)C/C=C\C[C@H]1Cc1ccc(F)cc1	12	x	34*	9	5
CC(Oc1cc2oc(=O)c3c(c2cc1Cl)CCC3)C(=O)NCCCN1CCCC1=O (stereo unspecified)	2	x	2	5	8
Cc1cc([N+](=O)[O-])cc2c1NCC1CC=CC21 (stereo unspecified)	2	-2	3	1	-2
O=C(O)c1ccc(-n2cccc2/C=C2/SC(=O)N(CC(=O)N3CCCC3)C2=O)cc1	38*	x	12	34*	23
SMILES	PAFAH2 FP inh	RBBP9 inh	PAFAH1B2 inh	pPAFAH FP inh	PAFAH1B3 inh
Cc1cc(S(=O)(=O)NCC(C)C)ccc1OCC(=O)NCC1CCCO1 (stereo unspecified)	5	1	1	6	5
O=C(O)c1ccc(/C=N/NC(=O)c2cc3ccccc3cc2O)cc1	5	x	8	23	20
O=C(COc1ccc2c(-c3ccccc3)cc(=O)oc2c1)N[C@@H](Cc1c[nH]c2ccc(O)cc12)C(=O)O	-2	x	63*	16	5
CSc1nc2nccc(-c3ccc(Oc4ccccc4)cc3)n2n1	-2	-2	-2	30*	1
Cn1c(N)c(C(=O)COC(=O)c2ccnc3ccccc23)c(=O)n(C)c1=O	-9	-6	6	4	2
CC1(C)CC2CC(C)(CN2S(=O)(=O)c2cccc(N)c2)C1 (stereo unspecified)	-4	0	24*	-3	6
CC(NC(=O)COC(=O)/C=C/c1cccc(C(F)(F)F)c1)c1ccccc1 (stereo unspecified)	16	-3	-2	3	5
Nc1c(C(=O)OCC(=O)Nc2ccc(Cl)cc2[N+](=O)[O-])[nH]c(=O)[nH]c1=O	-4	-2	1	33*	2
CCc1ccc(OCC(=O)OCC(=O)NC2CCCC(C)C2C)cc1 (stereo unspecified)	7	x	7	8	10
O=C(COC(=O)c1ccc(Cl)nc1)Nc1ccc2c(c1)OCCO2	5	x	2	2	2
N=c1c(S(=O)(=O)c2ccc(Br)cc2)cc2c(=O)n3ccccc3nc2n1CCN1CCOCC1	6	x	41*	x	-4
CC1=NOC(=O)/C1=C/c1ccc(-c2ccc(Cl)cc2)o1	32*	-4	10	12	11
O=S(=O)(Nc1cccnc1)c1ccc(Cl)c(C(F)(F)F)c1	-4	-1	26*	4	13
O=C(COc1ccc([N+](=O)[O-])cc1)N(Cc1cccs1)C1CCS(=O)(=O)C1 (stereo unspecified)	7	x	5	12	4
CSCCC(NC(=O)c1cccc(C)c1)C(=O)OCC(=O)Nc1c(C)nn(-c2ccccc2)c1C (stereo unspecified)	0	x	-1	0	-4
O=C(NCc1ccncc1)c1ccc(NS(=O)(=O)c2ccccc2)cc1	-4	x	7	4	8
NC(=O)CSc1nnc(COc2ccccc2)n1C1CCCCC1	2	-10	6	x	2
O=C(COC(=O)c1ccc(F)c(S(=O)(=O)N2CCOCC2)c1)c1ccccc1	22	x	2	1	11
O=C(CSc1ncn[nH]1)NCCc1ccc(Cl)cc1	11	x	31*	2	8
COc1ccc(NC(=O)NCCC2=CCCCC2)cc1	1	-4	5	0	13
Cc1cc(O)c(C(=O)/C=C/c2ccc(C(C)C)cc2)c(=O)o1	1	x	28*	x	2
COc1ccc(-c2nc(N)n(C(=O)c3cccs3)n2)cc1	8	-6	0	3	0
Cc1cc(/C=N/n2cnnc2)c(C)n1-c1ccc(OCc2ccccc2F)cc1	1	-10	0	27*	9
CC(=O)Nc1ccc(NC(=O)c2cc(=O)c3ccccc3o2)cc1	1	x	4	28*	5
COc1cc(/C=N/NC(=O)c2cc(-c3ccccc3)sc2N)cc(OC)c1OC	x	3	x	26*	x
O=c1c2cc(-c3ccccc3)sc2ncn1/N=C/c1ccco1	8	-7	4	26*	-2
CC1CCN(S(=O)(=O)c2cccc(C(=O)NCc3cccs3)c2)CC1	5	0	27*	-2	0
